# Measurements published in ChEMBL document CHEMBL5058577, “EUbOPEN Chemogenomics Library 2 (Multiplex)” (2022).
# System: U2OS
# Experiment: Multiplex assay against U2OS
# Assay type: toxicity, cell-based
# Conditions: human
# Outline: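 Cells stained live at seeding with Hoechst33342, BioTracker Green Microtubule Cytoskeleton Dye, MitoTracker Red and Annexin V Alexa Fluor 680 were imaged on a CQ1 microscope at 37°C and 5% CO2 after compound addition. Their classification by CellPathfinder machine-learning gating ran from Hoechst high-intensity objects versus normal cells, to healthy, pyknosed or fragmented nuclei among normal cells, to mitotic or apoptotic among pyknosed cells. Tubulin, mitochondrial-mass and membrane-permeability phenotypes are per cents of healthy-nucleus cells.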
# [1] = 12 h, 1 µM, compound concentration 1 uM, replicate 1
# [2] = 12 h, 1 µM, compound concentration 1 uM, replicate 2
# [3] = 12 h, 10 µM, compound concentration 10 uM, replicate 1
# [4] = 12 h, 10 µM, compound concentration 10 uM, replicate 2
# [5] = 24 h, 1 µM, compound concentration 1 uM, replicate 1
# [6] = 24 h, 1 µM, compound concentration 1 uM, replicate 2
# [7] = 24 h, 10 µM, compound concentration 10 uM, replicate 1
# [8] = 24 h, 10 µM, compound concentration 10 uM, replicate 2
# [9] = 48 h, 1 µM, compound concentration 1 uM, replicate 1
# [10] = 48 h, 1 µM, compound concentration 1 uM, replicate 2
# [11] = 48 h, 10 µM, compound concentration 10 uM, replicate 1
# [12] = 48 h, 10 µM, compound concentration 10 uM, replicate 2
smiles,measurement,setting,value
C[C@H]1[C@H]2CC[C@H]3[C@@H]4CC=C5C[C@@H](N(C)C)CC[C@]5(C)[C@H]4CC[C@]23CN1C [CONESSINE],Population Apoptotic (%),[1],80%
same,Population Fragmented Nuclei (%),[1],23%
same,Population Healthy Nuclei (%),[1],70%
same,Population Hoechst High Intensity Objects (%),[1],2%
same,Population Membrane Permeable-Phenotype (%),[1],5%
same,Population Mitochondria Different-Phenotype (%),[1],1%
same,Population Mitotic Cells (%),[1],20%
same,Population Normal (%),[1],97%
same,Population Pyknosed Nuclei (%),[1],6%
same,Population Tubulin-Different-Phenotype (%),[1],2%
same,Total Cell Count,[1],248
same,Population Apoptotic (%),[2],58%
same,Population Fragmented Nuclei (%),[2],16%
same,Population Healthy Nuclei (%),[2],73%
same,Population Hoechst High Intensity Objects (%),[2],1%
same,Population Mitochondria Different-Phenotype (%),[2],2%
same,Population Mitotic Cells (%),[2],41%
same,Population Normal (%),[2],98%
same,Population Pyknosed Nuclei (%),[2],9%
same,Population Tubulin-Different-Phenotype (%),[2],3%
same,Total Cell Count,[2],124
same,Population Apoptotic (%),[3],55%
same,Population Fragmented Nuclei (%),[3],19%
same,Population Healthy Nuclei (%),[3],71%
same,Population Hoechst High Intensity Objects (%),[3],2%
same,Population Membrane Permeable-Phenotype (%),[3],5%
same,Population Mitochondria Different-Phenotype (%),[3],0%
same,Population Mitotic Cells (%),[3],45%
same,Population Normal (%),[3],97%
same,Population Pyknosed Nuclei (%),[3],8%
same,Population Tubulin-Different-Phenotype (%),[3],1%
same,Total Cell Count,[3],237
same,Population Apoptotic (%),[4],100%
same,Population Fragmented Nuclei (%),[4],17%
same,Population Healthy Nuclei (%),[4],68%
same,Population Hoechst High Intensity Objects (%),[4],0%
same,Population Membrane Permeable-Phenotype (%),[4],8%
same,Population Mitochondria Different-Phenotype (%),[4],5%
same,Population Mitotic Cells (%),[4],0%
same,Population Normal (%),[4],99%
same,Population Pyknosed Nuclei (%),[4],13%
same,Population Tubulin-Different-Phenotype (%),[4],6%
same,Total Cell Count,[4],107
same,Population Apoptotic (%),[5],90%
same,Population Fragmented Nuclei (%),[5],18%
same,Population Healthy Nuclei (%),[5],74%
same,Population Hoechst High Intensity Objects (%),[5],2%
same,Population Membrane Permeable-Phenotype (%),[5],6%
same,Population Mitochondria Different-Phenotype (%),[5],1%
same,Population Mitotic Cells (%),[5],9%
same,Population Normal (%),[5],97%
same,Population Pyknosed Nuclei (%),[5],7%
same,Population Tubulin-Different-Phenotype (%),[5],3%
same,Total Cell Count,[5],307
same,Population Apoptotic (%),[6],100%
same,Population Fragmented Nuclei (%),[6],11%
same,Population Healthy Nuclei (%),[6],81%
same,Population Hoechst High Intensity Objects (%),[6],1%
same,Population Membrane Permeable-Phenotype (%),[6],8%
same,Population Mitochondria Different-Phenotype (%),[6],5%
same,Population Mitotic Cells (%),[6],0%
same,Population Normal (%),[6],98%
same,Population Tubulin-Different-Phenotype (%),[6],7%
same,Total Cell Count,[6],153
same,Population Apoptotic (%),[7],65%
same,Population Fragmented Nuclei (%),[7],20%
same,Population Healthy Nuclei (%),[7],71%
same,Population Hoechst High Intensity Objects (%),[7],2%
same,Population Membrane Permeable-Phenotype (%),[7],2%
same,Population Mitochondria Different-Phenotype (%),[7],0%
same,Population Mitotic Cells (%),[7],35%
same,Population Normal (%),[7],97%
same,Population Pyknosed Nuclei (%),[7],7%
same,Population Tubulin-Different-Phenotype (%),[7],1%
same,Total Cell Count,[7],265
same,Population Apoptotic (%),[8],100%
same,Population Fragmented Nuclei (%),[8],19%
same,Population Hoechst High Intensity Objects (%),[8],4%
same,Population Membrane Permeable-Phenotype (%),[8],10%
same,Population Mitochondria Different-Phenotype (%),[8],4%
same,Population Mitotic Cells (%),[8],0%
same,Population Normal (%),[8],95%
same,Population Pyknosed Nuclei (%),[8],8%
same,Population Tubulin-Different-Phenotype (%),[8],9%
same,Total Cell Count,[8],134
same,Population Apoptotic (%),[9],83%
same,Population Fragmented Nuclei (%),[9],16%
same,Population Healthy Nuclei (%),[9],79%
same,Population Hoechst High Intensity Objects (%),[9],2%
same,Population Membrane Permeable-Phenotype (%),[9],4%
same,Population Mitochondria Different-Phenotype (%),[9],2%
same,Population Mitotic Cells (%),[9],16%
same,Population Normal (%),[9],97%
same,Population Pyknosed Nuclei (%),[9],4%
same,Population Tubulin-Different-Phenotype (%),[9],1%
same,Total Cell Count,[9],430
same,Population Apoptotic (%),[10],86%
same,Population Healthy Nuclei (%),[10],73%
same,Population Mitochondria Different-Phenotype (%),[10],0%
same,Population Mitotic Cells (%),[10],13%
same,Population Pyknosed Nuclei (%),[10],9%
same,Population Tubulin-Different-Phenotype (%),[10],2%
same,Total Cell Count,[10],227
same,Population Apoptotic (%),[11],89%
same,Population Fragmented Nuclei (%),[11],19%
same,Population Healthy Nuclei (%),[11],73%
same,Population Hoechst High Intensity Objects (%),[11],1%
same,Population Membrane Permeable-Phenotype (%),[11],4%
same,Population Mitochondria Different-Phenotype (%),[11],2%
same,Population Mitotic Cells (%),[11],10%
same,Population Normal (%),[11],98%
same,Population Pyknosed Nuclei (%),[11],7%
same,Population Tubulin-Different-Phenotype (%),[11],3%
same,Total Cell Count,[11],370
same,Population Apoptotic (%),[12],85%
same,Population Fragmented Nuclei (%),[12],15%
same,Population Healthy Nuclei (%),[12],72%
same,Population Hoechst High Intensity Objects (%),[12],6%
same,Population Membrane Permeable-Phenotype (%),[12],9%
same,Population Mitochondria Different-Phenotype (%),[12],5%
same,Population Mitotic Cells (%),[12],15%
same,Population Normal (%),[12],93%
same,Population Pyknosed Nuclei (%),[12],12%
same,Population Tubulin-Different-Phenotype (%),[12],6%
same,Total Cell Count,[12],175
